The record followed here is ChEMBL document CHEMBL1133909, “Piperazine-based CCR5 antagonists as HIV-1 inhibitors. I: 2(S)-methyl piperazine as a key pharmacophore element” (Bioorg Med Chem Lett, 2001).

Experiment [1] has as its target T1, Muscarinic acetylcholine receptor M2 (Homo sapiens, UniProt P08172).
T1 sequence (P08172 whole entry): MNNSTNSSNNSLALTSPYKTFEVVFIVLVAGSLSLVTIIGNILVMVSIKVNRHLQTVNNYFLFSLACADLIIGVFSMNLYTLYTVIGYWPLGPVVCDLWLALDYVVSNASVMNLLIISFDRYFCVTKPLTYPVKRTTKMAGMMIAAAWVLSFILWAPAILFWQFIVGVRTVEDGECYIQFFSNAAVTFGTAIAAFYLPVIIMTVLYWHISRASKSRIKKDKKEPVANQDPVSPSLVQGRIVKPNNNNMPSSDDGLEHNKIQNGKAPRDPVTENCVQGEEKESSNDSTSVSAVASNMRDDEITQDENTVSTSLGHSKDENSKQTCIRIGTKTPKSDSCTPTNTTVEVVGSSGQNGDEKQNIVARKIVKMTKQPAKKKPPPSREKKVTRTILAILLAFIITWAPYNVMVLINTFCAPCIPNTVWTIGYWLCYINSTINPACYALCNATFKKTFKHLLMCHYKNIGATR
As to the kind of experiment: Affinity for Muscarinic acetylcholine receptor M2.

Experiment [2] has as its target T2, C-C chemokine receptor type 5 (Homo sapiens, UniProt P51681). As to the kind of experiment: Inhibition of [125I]-labeled RANTES binding to C-C chemokine receptor type 5. The procedure, abridged:
(§1)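 Membranes from CHO cells expressing CCR5 incubated 1 h with 125I-RANTES, with or without compound. Counts averaged. IC50 taken as the amount inhibiting 50% of total 125I-RANTES binding. Ki derived from the binding data. Standard error 10%; assay-to-assay variability 2–3 fold.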

Experiment [3] is described as follows: Antiviral activity was measured as inhibition of the growth of primary HIV-1 isolate (US-1) in human peripheral blood mononuclear cells. Type of experiment: functional.
The target of experiment [4] is T2, C-C chemokine receptor type 5. As to the kind of experiment: Ability to inhibit [125I]-labeled RANTES binding to C-C chemokine receptor type 5. The procedure, abridged: as §1
The target is the same in experiment [5]. As to the kind of experiment: Ability to inhibit [125I]-labeled RANTES binding to C-C chemokine receptor type 5 expressed in membrane preparation of CHO cells. Type of experiment: cell membranes. The method in brief:
as §1

T2 sequence (P51681 whole entry): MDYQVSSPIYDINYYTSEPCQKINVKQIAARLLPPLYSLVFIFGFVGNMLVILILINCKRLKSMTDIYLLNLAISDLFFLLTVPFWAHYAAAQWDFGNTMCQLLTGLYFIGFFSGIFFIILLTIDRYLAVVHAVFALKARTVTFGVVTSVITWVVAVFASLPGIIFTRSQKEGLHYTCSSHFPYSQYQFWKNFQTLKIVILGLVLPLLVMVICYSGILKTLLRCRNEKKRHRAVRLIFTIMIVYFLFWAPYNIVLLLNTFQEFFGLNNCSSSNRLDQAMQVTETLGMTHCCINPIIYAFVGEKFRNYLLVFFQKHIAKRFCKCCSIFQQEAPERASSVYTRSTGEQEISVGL

With `Cc1cccc(C)c1C(=O)N1CCC(N2CCN([C@@H](C)c3ccc(Cc4ccc5c(c4)OCO5)cc3)[C@@H](C)C2)CC1`, the Ki (commonly the dissociation constant of the complex between target and ligand, obtained from inhibition or displacement) in experiment [1] came to 760 nM; in experiment [2], 18 nM. In experiment [3], the IC50 (usually the concentration at which inhibition is half-maximal) came to 8 nM.

`C[C@H]1CN(C2CCN(C(=O)c3c(Cl)cccc3Cl)CC2)CCN1[C@@H](C)c1ccc(S(=O)(=O)c2ccc3c(c2)OCO3)cc1`: the Ki in experiment [1] was found to be 270 nM; in experiment [2], 49 nM.

In experiment [4], `Cc1cccc(C)c1C(=O)N1CCC(N2CCN([C@@H](C)c3ccc(S(=O)(=O)c4ccc5c(c4)OCO5)cc3)[C@H](C)C2)CC1` registered an IC50 of 440 nM. This molecule also showed a Ki in experiment [1] of 0.8 nM.

Turning to `Cc1cccc(C)c1C(=O)N1CCC(N2CCN([C@@H](C)c3ccc(Cc4cccc(Cl)c4)cc3)[C@@H](C)C2)CC1`, the Ki in experiment [1] was > 1400 nM; in experiment [2], 45 nM.

With `Cc1cccc(C)c1C(=O)N1CCC(N2CCN(Cc3ccc(Cc4ccc5c(c4)OCO5)cc3)CC2)CC1`, the Ki is 497 nM in experiment [1] and 352 nM in experiment [2].

With `Cc1cccc(C)c1C(=O)N1CCC(N2CCN(Cc3ccc(Cc4ccc5c(c4)OCO5)cc3)[C@@H](C)C2)CC1`, the figures for the Ki in experiment [1] and in experiment [2] were > 40 nM and 44 nM, respectively.

`Cc1cccc(C)c1C(=O)N1CCC(N2CCN(Cc3ccc(S(=O)(=O)c4ccc5c(c4)OCO5)cc3)CC2)CC1`: the Ki in experiment [1] was 31 nM; in experiment [2] it was > 1300 nM.

With `C[C@H]1CN(C2CCN(C(=O)c3c(F)cccc3F)CC2)CCN1[C@@H](C)c1ccc(S(=O)(=O)c2ccc3c(c2)OCO3)cc1`, the values for the inhibition constant Ki in experiment [1] and in experiment [2] were 352 nM and 230 nM, respectively.

Consider `Cc1cccc(C)c1C(=O)N1CCC(N2CCN([C@@H](C)c3ccc(S(=O)(=O)c4ccc5c(c4)OCO5)cc3)CC2)CC1`, for which the Ki in experiment [1] was 1 nM; in experiment [2], 442 nM.

`Cc1cccc(C)c1C(=O)N1CCC(N2CCN(Cc3ccc(S(=O)(=O)c4ccc5c(c4)OCO5)cc3)[C@@H](C)C2)CC1`: the Ki in experiment [1] is > 40 nM; in experiment [2] it was 74 nM.

Take `C[C@H]1CN(C2CCN(C(=O)c3c(N)cccc3Cl)CC2)CCN1[C@@H](C)c1ccc(S(=O)(=O)c2ccc3c(c2)OCO3)cc1`: the Ki in experiment [1] came to 100 nM; in experiment [2], 32 nM.

In the case of `Cc1cccc(N)c1C(=O)N1CCC(N2CCN([C@@H](C)c3ccc(S(=O)(=O)c4ccc5c(c4)OCO5)cc3)[C@@H](C)C2)CC1`, the Ki in experiment [1] stood at 100 nM; in experiment [5], 31 nM.

Consider `Cc1cccc(C)c1C(=O)N1CCC(N2CCN([C@@H](C)c3ccc(S(=O)(=O)c4ccc5c(c4)OCO5)cc3)[C@@H](C)C2)CC1`, for which the Ki in experiment [1] stood at 485 nM; in experiment [2], 28 nM.

In the case of `Cc1ccccc1C(=O)N1CCC(N2CCN([C@@H](C)c3ccc(Cc4ccc5c(c4)OCO5)cc3)[C@@H](C)C2)CC1`, in experiment [4], the IC50 came out at 90 nM. Besides, in experiment [1], the Ki amounted to 35 nM.
